Screening results: PubChem BioAssay, The Scripps Research Institute Molecular Screening Center
PRMT1 inh: blocks human protein arginine methyltransferase 1; actives 1.3% (n = 370,000); Q99873; inhibition, % at 2.79 µM; AID 652257; recombinant PRMT1, activity-based probe fluorescence polarization;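 active = inhibition above about 21% made by adding two undisclosed values, limit read from the data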
ABHD5-PLIN5 inh: blocks binding of human ABHD5 to perilipin-5; AID 602281; actives 0.78% (n = 360,000); Split G. princeps luciferase complementation, luminescence, 4 h; Q00G26+Q8WTS1; inhibition, % at 4 µM;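 active = inhibition above the mean inhibition across every tested compound plus 3 SD, cut at about 22% in these data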;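 note: 0% = DMSO only wells and the 100% control is not disclosed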
LEDGF integ inh: blocks HIV-1 LEDGF/p75-dependent DNA integration; actives 0.64% (n = 370,000); AID 743269; TR-FRET IN-LEDGF/p75 DNA integration, Eu/Cy5; inhibition, % at 3.7 µM;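 active = inhibition above the screen-wide mean plus 3 SD, cut at about 13% in these data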;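 note: signal is the Cy5 over europium emission ratio at 671 and 618 nm; 0% = plate median of compound wells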
UHRF1 MBD2 ctr: human UHRF1 methylated DNA binding inhibitors | Q96T88 | inhibition, % at 4.4 µM | UHRF1 binding to methylated oligo, TR-FRET | actives 0.75% (n = 370,000); in the data active = inhibition above about 21%;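 note: UHRF1 SRA domain binding a hemimethylated CpG hairpin DNA probe; 0% = median of test compound wells and 100% = reference inhibitor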
Target sequence (Q96T88 whole entry, looked up, the tested form may be a part): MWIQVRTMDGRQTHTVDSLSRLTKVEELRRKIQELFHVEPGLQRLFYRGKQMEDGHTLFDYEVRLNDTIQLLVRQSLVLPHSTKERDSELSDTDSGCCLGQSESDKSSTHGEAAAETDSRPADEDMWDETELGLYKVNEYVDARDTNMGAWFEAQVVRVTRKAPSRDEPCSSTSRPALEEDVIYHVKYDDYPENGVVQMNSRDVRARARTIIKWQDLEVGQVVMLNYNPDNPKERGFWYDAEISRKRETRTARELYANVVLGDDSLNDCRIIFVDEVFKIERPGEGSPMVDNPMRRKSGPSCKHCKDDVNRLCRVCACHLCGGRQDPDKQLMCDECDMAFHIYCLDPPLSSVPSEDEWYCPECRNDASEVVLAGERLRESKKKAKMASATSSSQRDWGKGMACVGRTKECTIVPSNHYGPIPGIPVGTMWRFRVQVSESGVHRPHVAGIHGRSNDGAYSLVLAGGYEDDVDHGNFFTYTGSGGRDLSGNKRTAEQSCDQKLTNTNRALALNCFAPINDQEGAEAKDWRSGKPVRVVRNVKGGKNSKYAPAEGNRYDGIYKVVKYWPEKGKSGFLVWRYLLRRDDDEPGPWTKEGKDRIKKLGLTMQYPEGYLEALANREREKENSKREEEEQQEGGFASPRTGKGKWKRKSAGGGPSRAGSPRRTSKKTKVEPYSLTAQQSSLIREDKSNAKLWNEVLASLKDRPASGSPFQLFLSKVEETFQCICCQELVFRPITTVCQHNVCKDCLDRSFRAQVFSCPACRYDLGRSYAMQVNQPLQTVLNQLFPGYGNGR
RBBP9 inhibitor: inhibitors of human serine hydrolase RBBP9; O75884; recombinant RBBP9, FP-Rh probe fluorescence polarization; inhibition, % at 7.94 µM; actives 0.2% (n = 220,000);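 active = inhibition above the campaign mean of all tested compounds plus 3 SD, cut at about 14% in these data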;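 note: plate controls were DMSO wells with RBBP9 for no effect and wells lacking RBBP9 protein for full effect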
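Assay system: recombinant human RBBP9; Reagent: Serine-hydrolase probe FP-Rh, 375 nM pre-mixing; Doses: 7.94 µM single dose, 0.794% DMSO; Incubation: 30 min then 45 min, 25 °C; Detection: fluorescence polarization (mP), excitation 525 nm, emission 598 nm; Evaluation: percent inhibition from mP, scaled between DMSO and no-protein wells.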
MBD2 DNA inh: MBD2-methylated oligo binding inhibition; Q9UBB5; TR-FRET, MBD2 binding to methylated oligonucleotide; inhibition, % at 4.4 µM; actives 0.31% (n = 370,000); AID 686964; in the data active = inhibition above about 13%
Active calls of the source: *. Shown are actives, neighbours in structure and some others; about 3.1% of the full set was active somewhere.

How did CC(=O)Nc1ccc(NC2=C/C(=N/S(=O)(=O)c3cccs3)c3ccccc3C2=O)cc1 do in these assays?
PRMT1 inh: 2.0; ABHD5-PLIN5 inh: -7.9; LEDGF integ inh: 50.4*; UHRF1 MBD2 ctr: 3.2; RBBP9 inhibitor: -2.5; MBD2 DNA inh: -6.0

Results for COc1ccc(C(=O)CCN2CCCC(C)C2)cc1 (configuration not stated) ?
PRMT1 inh: 24.6*; ABHD5-PLIN5 inh: 5.3; LEDGF integ inh: 2.1; UHRF1 MBD2 ctr: 0.4; MBD2 DNA inh: 4.9

What do the screens show for `O=C(/C=C/c1ccco1)NCc1ccco1`?
PRMT1 inh: -0.3; ABHD5-PLIN5 inh: 7.1; LEDGF integ inh: 6.0; UHRF1 MBD2 ctr: -2.0; RBBP9 inhibitor: -13.1; MBD2 DNA inh: 1.8

What do the screens show for `O=C(Cn1c2[n+](c3ccc(C(F)(F)F)cc31)CCCCC2)Nc1ccc(Br)cc1`?
ABHD5-PLIN5 inh: 96.4*; RBBP9 inhibitor: -1.9

Results for O=C1CCN(C(=O)c2cccs2)c2ccccc21 ?
PRMT1 inh: -1.3; ABHD5-PLIN5 inh: 6.0; LEDGF integ inh: 0.7; UHRF1 MBD2 ctr: 0.2; RBBP9 inhibitor: -3.8; MBD2 DNA inh: -0.4

How did COc1ccc(/C=C2\CCc3ccccc3C2=O)cc1OC do in these assays?
PRMT1 inh: 3.2; ABHD5-PLIN5 inh: -0.5; LEDGF integ inh: 0.8; UHRF1 MBD2 ctr: 1.0; RBBP9 inhibitor: -11.5; MBD2 DNA inh: 0.8

Results for CCC(C)(C)n1nnnc1C(c1cc2cc(C)ccc2[nH]c1=O)N1CCCc2ccccc21 (configuration not stated) ?
PRMT1 inh: 30.1*; ABHD5-PLIN5 inh: -12.8; LEDGF integ inh: -2.6; UHRF1 MBD2 ctr: 1.1; RBBP9 inhibitor: -0.7; MBD2 DNA inh: -1.6

What do the screens show for `CCC(C)(C)n1nnnc1CN1CCN(c2ccc(OC)cc2)CC1`?
PRMT1 inh: -4.7; ABHD5-PLIN5 inh: 1.0; LEDGF integ inh: 0.5; UHRF1 MBD2 ctr: 21.8*; RBBP9 inhibitor: -6.5; MBD2 DNA inh: -0.6

What do the screens show for `COCC(=O)Nc1c(C(=O)Nc2ccc3c(c2)OCO3)oc2ccccc12`?
PRMT1 inh: -3.2; ABHD5-PLIN5 inh: -7.4; LEDGF integ inh: -0.4; UHRF1 MBD2 ctr: 51.3*; MBD2 DNA inh: 1.8

Results for CC(C(=O)NCC(=O)Nc1ccc(F)c(F)c1F)N1CCN(Cc2ccc(C#N)cc2)CC1 (configuration not stated) ?
PRMT1 inh: -0.4; ABHD5-PLIN5 inh: 5.0; LEDGF integ inh: 0.5; UHRF1 MBD2 ctr: 0.1; MBD2 DNA inh: 0.2

What do the screens show for `CCCC(=O)N1CCC(NS(=O)(=O)c2ccc3c(c2)CCN3C(C)=O)CC1`?
PRMT1 inh: 5.7; LEDGF integ inh: 1.6; UHRF1 MBD2 ctr: 0.0; MBD2 DNA inh: 7.2

Results for C=CCCC(=O)N1C[C@H]2CON(C)[C@H]2C[C@H]1c1ccccc1Br ?
PRMT1 inh: 2.4; ABHD5-PLIN5 inh: 5.7; LEDGF integ inh: -1.3; UHRF1 MBD2 ctr: 0.7; MBD2 DNA inh: 1.9

How did COc1ccc(OC)c2sc(N(CCCN(C)C)C(=O)CCS(=O)(=O)c3ccccc3)nc12 do in these assays?
PRMT1 inh: 10.7; ABHD5-PLIN5 inh: 39.5*; LEDGF integ inh: -5.1; UHRF1 MBD2 ctr: 4.2; MBD2 DNA inh: 1.1

How did O=C(/C=C1\NC2(CCCC2)Cc2ccccc21)N1CCOCC1 do in these assays?
PRMT1 inh: 27.5*; ABHD5-PLIN5 inh: 2.3; LEDGF integ inh: -0.8; UHRF1 MBD2 ctr: -0.1; RBBP9 inhibitor: 3.0; MBD2 DNA inh: -4.1

Results for CC(C)C[C@@H](CNCC(=O)[C@H](CC(C)C)NC(=O)c1[nH]cnc1C(=O)N[C@@H](C)CN)NC(=O)c1nc[nH]c1C(=O)N[C@@H](C)C(=O)O ?
PRMT1 inh: 2.2; ABHD5-PLIN5 inh: -4.8; LEDGF integ inh: 0.7; UHRF1 MBD2 ctr: 23.3*; MBD2 DNA inh: 3.0

What do the screens show for `Cc1ccc(C(=O)NC(=O)CSc2nncn2C)cc1`?
PRMT1 inh: 1.6; ABHD5-PLIN5 inh: -4.4; LEDGF integ inh: -4.3; UHRF1 MBD2 ctr: 2.9; MBD2 DNA inh: -3.8
